Measured values taken from ChEMBL document CHEMBL1255364, “Delayed development of linezolid resistance in Staphylococcus aureus following exposure to low levels of antimicrobial agents” (2008).
In brackets after ≈: the same amount, converted by molar mass. Activity calls are given as the source filed them. No cut-off for these calls is given here.

How the values were obtained:
[1] = test system: Staphylococcus aureus; experiment: Suppression of drug resistance development in Staphylococcus aureus RN4220 assessed as assessed as prolonged length of subculture to develop Linezolid resistance at 0.25 times IC50
[2] = test system: Staphylococcus aureus; experiment: Antibacterial activity against Staphylococcus aureus KM52 after 18 to 24 hrs by broth microdilution method selected after 16 ug/ml drug exposure for 6 hrs by culture absorbance method; assay type: functional
How it was run: (§1)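 Broth microdilution in Mueller-Hinton broth per BSAC guidelines. MIC read as the lowest concentration completely inhibiting visible growth after 18 to 24 h at 37°C. Strains were linezolid-selected derivatives recovered from repeated 6-h linezolid exposure cycles.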

[3] = test system: Staphylococcus aureus; experiment: Suppression of drug resistance development in LZD intermediate-resistant Staphylococcus aureus KM183 assessed as prolonged length of subculture to develop Linezolid resistance at 4 times MIC and 0.25 times IC50 after 8 days; assay type: functional, organism-based
How it was run: (§2)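 Stationary-phase MHB cultures were exposed for 6 h to linezolid at 4× MIC, with secondary agent(s) at 0.25× IC50. IC50 was the concentration halving growth rate by culture absorbance. A 5 μl aliquot was transferred to fresh drug-free medium and the cycle repeated. […] Four runs were done, with days to resistance averaged to the nearest day.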

[4] = test system: Staphylococcus aureus; experiment: Antibacterial activity against Staphylococcus aureus KM183 after 18 to 24 hrs by broth microdilution method selected after 16 ug/ml drug exposure for 6 hrs by culture absorbance method; assay type: functional
How it was run: as §1

[5] = test system: Staphylococcus aureus; experiment: Suppression of drug resistance development in recA-deficient Staphylococcus aureus KB103 assessed as prolonged length of subculture to develop Linezolid resistance at 4 times MIC and 0.25 times IC50 after 20 days; assay type: functional, organism-based
How it was run: as §2

[6] = test system: Staphylococcus aureus; experiment: Antibacterial activity against Staphylococcus aureus KM53 after 18 to 24 hrs by broth microdilution method selected after 16 ug/ml drug exposure for 6 hrs by culture absorbance method; assay type: functional
How it was run: as §1

[7] = test system: Staphylococcus aureus; experiment: Antibacterial activity against Staphylococcus aureus KM51 after 18 to 24 hrs by broth microdilution method selected after 16 ug/ml drug exposure for 6 hrs by culture absorbance method; assay type: functional
How it was run: as §1

[8] = test system: Staphylococcus aureus; experiment: Antibacterial activity against Staphylococcus aureus KM50 after 18 to 24 hrs by broth microdilution method selected after 16 ug/ml drug exposure for 6 hrs by culture absorbance method; assay type: functional
How it was run: as §1

[9] = test system: Staphylococcus aureus; experiment: Antibacterial activity against Staphylococcus aureus KM187 after 18 to 24 hrs by broth microdilution method selected after 16 ug/ml drug exposure for 6 hrs by culture absorbance method; assay type: functional
How it was run: as §1

[10] = test system: Staphylococcus aureus; experiment: Suppression of drug resistance development in Staphylococcus aureus isolate EMRAS-15 assessed as prolonged length of subculture to develop Linezolid resistance at 4 times MIC and 0.25 times IC50 after 25 days; assay type: functional, organism-based
How it was run: as §2

[11] = test system: Staphylococcus aureus; experiment: Suppression of resistance related recombination in Staphylococcus aureus RN4220 at 0.25 times IC50 at 42 degC
[12] = test system: Staphylococcus aureus; experiment: Suppression of drug resistance development in Staphylococcus aureus RN4220 assessed as prolonged length of subculture to develop Linezolid resistance at 4 times MIC and 0.25 times IC50 after 25 days; assay type: functional, organism-based
How it was run: as §2

[13] = test system: Staphylococcus aureus; experiment: Suppression of drug resistance development in Staphylococcus aureus RN4220 assessed as assessed as prolonged length of subculture to develop Linezolid resistance at 0.25 times MIC; assay type: functional

CO[C@@H]1[C@@H](OC(N)=O)[C@@H](O)[C@H](Oc2ccc3c(O)c(NC(=O)c4ccc(O)c(CC=C(C)C)c4)c(=O)oc3c2C)OC1(C)C [NOVOBIOCIN] gave a Time [1] of 14 days.

For CC(=O)NC[C@H]1CN(c2ccc(N3CCOCC3)c(F)c2)C(=O)O1 [LINEZOLID], the MIC [2] was 32 µg/mL (≈ 94.9 µM), the Activity [3] was “Active” and the MIC [4] was 16 µg/mL (≈ 47.4 µM). The Activity [5] was “Active”, the MIC [6] was 32 µg/mL (≈ 94.9 µM) and the MIC [7] was 32 µg/mL (≈ 94.9 µM). For the same compound, the MIC [8] was 32 µg/mL (≈ 94.9 µM) and the MIC [9] was 32 µg/mL (≈ 94.9 µM).

For CC(=O)O[C@H]1C[C@@]2(C)[C@@H](C[C@@H](O)[C@H]3[C@@]4(C)CC[C@@H](O)[C@@H](C)[C@@H]4CC[C@@]32C)/C1=C(\CCC=C(C)C)C(=O)O, the Activity [5] was “Active”, the Activity [10] was “Active” and the inhibition [11] was “Active”. For the same compound, the Activity [12] was “Active”.

For CN(C)[C@@H]1C(O)=C(C(N)=O)C(=O)[C@@]2(O)C(O)=C3C(=O)c4c(O)cccc4[C@@](C)(O)[C@H]3C[C@@H]12 [TETRACYCLINE], the Time [1] was 14 days.

With CO[C@H]1/C=C/O[C@@]2(C)Oc3c(C)c(O)c4c(O)c(c(/C=N/N5CCN(C)CC5)c(O)c4c3C2=O)NC(=O)/C(C)=C\C=C\[C@H](C)[C@H](O)[C@@H](C)[C@@H](O)[C@@H](C)[C@H](OC(C)=O)[C@@H]1C the Activity [5] was “Active”, the inhibition [11] was “Active” and the Activity [12] was “Active”.

O=C(O)c1cn(C2CC2)c2cc(N3CCNCC3)c(F)cc2c1=O [CIPROFLOXACIN] gave a Time [1] of 14 days.

Compound GENTAMICIN has a TIME [13] of 336 h.
